Results on four compounds are retold here after ChEMBL document CHEMBL1144988, “Stereoselective preparation of N-[(R,R)-(E)-1-(3,4-dichlorobenzyl)-3- (2-oxoazepan-3-yl)carbamoyl]allyl-N-methyl-3,5-bis(trifluoromethyl)benzamide, a potent and orally active dual neurokinin NK(1)/NK(2) receptor antagonist” (J Med Chem, 2003).

Data set [1] deals with T1, Substance-K receptor (Homo sapiens, UniProt P21452).
T1 sequence (P21452 whole entry): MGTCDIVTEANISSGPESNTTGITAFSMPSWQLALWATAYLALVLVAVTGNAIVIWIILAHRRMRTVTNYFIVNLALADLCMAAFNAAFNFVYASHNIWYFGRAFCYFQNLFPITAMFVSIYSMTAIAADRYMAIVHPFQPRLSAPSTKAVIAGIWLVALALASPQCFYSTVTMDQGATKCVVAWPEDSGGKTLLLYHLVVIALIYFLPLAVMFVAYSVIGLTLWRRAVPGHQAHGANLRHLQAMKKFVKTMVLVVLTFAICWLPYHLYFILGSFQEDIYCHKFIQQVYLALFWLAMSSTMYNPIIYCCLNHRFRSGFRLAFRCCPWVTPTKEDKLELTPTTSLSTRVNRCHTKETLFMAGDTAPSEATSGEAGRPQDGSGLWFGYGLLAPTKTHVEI
In words: In vitro binding affinity towards Human Tachykinin receptor 2. The procedure, abridged: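 Membranes from CHO cells expressing cloned human NK2 receptor, incubated with 125I-neurokinin A (1.4 nM final) in 20 mM HEPES, 1 mM MnCl2, pH 7.4, for 60 min at 28 °C. Nonspecific binding was defined with NKA. Bound radioactivity was collected by filtration, washed with ice-cold 50 mM Tris pH 7.4, then counted by scintillation.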

The target in data set [2] is Substance-P receptor (Homo sapiens, UniProt P25103). In words: In vitro binding affinity towards Human Tachykinin receptor 1. The procedure, abridged:
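Membranes from CHO cells expressing cloned human NK1 receptor, incubated with 3H-[Sar9,Met(O2)11]SP (0.5 nM final) in 20 mM HEPES, 1 mM MnCl2, pH 7.4, for 60 min at 28 °C. Nonspecific binding was defined with Sar9SP. Bound radioactivity was collected by filtration, washed with ice-cold 50 mM Tris pH 7.4, then counted by scintillation.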

Data set [3] addresses T2, Substance-K receptor (Cavia porcellus, UniProt Q64077).
T2 sequence (Q64077 whole entry): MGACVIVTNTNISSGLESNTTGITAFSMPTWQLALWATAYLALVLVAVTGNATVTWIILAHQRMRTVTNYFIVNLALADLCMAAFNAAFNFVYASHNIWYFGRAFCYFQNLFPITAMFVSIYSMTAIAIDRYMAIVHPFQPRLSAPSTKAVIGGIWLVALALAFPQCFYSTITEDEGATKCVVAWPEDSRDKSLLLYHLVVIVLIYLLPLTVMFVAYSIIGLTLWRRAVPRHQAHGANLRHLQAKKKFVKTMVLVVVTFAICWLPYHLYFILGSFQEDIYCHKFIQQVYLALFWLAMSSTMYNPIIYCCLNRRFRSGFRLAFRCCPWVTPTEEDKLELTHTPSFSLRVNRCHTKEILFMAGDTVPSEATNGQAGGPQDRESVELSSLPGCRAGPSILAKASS
In words: In vitro relative antagonist potency towards guinea pig Tachykinin receptor 2. It counts as functional. The conditions noted are these: read-out: pA2 (converted).

Data set [4] concerns the target Substance-P receptor (Cavia porcellus, UniProt P30547). In words: In vitro relative antagonist potency towards guinea pig Tachykinin receptor 1. It counts as functional. The conditions noted are these: read-out: pA2 (converted).
Data set [5] in a line: (§1) Plasma concentration in Blood of guinea pig when given at a dose of 10 mg/kg perorally. It counts as ADME, organism-based, Cavia porcellus. Further details: dose 10 mg/kg, route oral. The conditions noted are these: plasma, po. The procedure, abridged:
(§2)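 Guinea pigs given a single oral dose of 10 mg/kg (n = 7) as a microemulsion (2% DMSO/20% Sandimmon placebo/78% saline) or as a cremophor/2% DMSO formulation. Food was withdrawn up to 18 h predose, and animals carried heparin-flushed cannulas. Blood was sampled at 60, 120, 240, 360, 480, 720 and 1440 min. The read-outs were t1/2, Cmax, AUC0–24h and bioavailability.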

The subject of data set [6] is Cavia porcellus. The description is as §1. It counts as ADME, organism-based. Also noted: dose 10 mg/kg, route oral. The conditions noted are these: in vivo, po. The procedure, abridged: as §2
Data set [7] is described as follows: Area Under the concentration-time curve from zero time to 24 hr in guinea pig when given at a dose of 10 mg/kg perorally (Microemulsion). It counts as ADME, organism-based, Cavia porcellus. Further details: time < 24 hr, dose 10 mg/kg, route oral. The conditions noted are these: in vivo, po. The procedure, abridged: as §2
The nature of data set [8]: Area Under the concentration-time curve from zero time to 24 hr in guinea pig when given at a dose of 10 mg/kg perorally (cremophor). It counts as ADME, organism-based, Cavia porcellus. Further details: time < 24 hr, dose 10 mg/kg, route oral. The conditions noted are these: in vivo, po. The procedure, abridged: as §2
A short description of data set [9]: Half life period in guinea pig when given at a dose of 3 mg/kg intravenously. It counts as ADME, organism-based, Cavia porcellus. The conditions noted are these: in vivo, iv. Further details: dose 3 mg/kg, route intravenous. The procedure, abridged: (§3)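 Guinea pigs given 3 mg/kg iv via the jugular vein (n = 6) in a cremophor formulation, with cannulas flushed with heparinized saline. Blood was sampled at 5, 30, 60, 120, 240, 360, 720 and 1440 min. The read-outs were terminal elimination half-life and AUC0–24h.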

Data set [10] deals with Saimiri sciureus. As to the kind of experiment: In vivo Effective peroral dose which inhibits Beta-ala8-Neurokinin A induced bronchoconstriction (airways resistance) in squirrel monkey. The conditions noted are these: in Primates, po.
Data set [11] can be described thus: Bioavailability in guinea pig (dose 10 mg/kg p.o.). It counts as ADME, organism-based, Cavia porcellus. The conditions noted are these: in vivo, po. The procedure, abridged:
as §2

A short description of data set [12]: Area Under the concentration-time curve from zero time to 24 hr in guinea pig when given at a dose of 3 mg/kg intravenously. It counts as ADME, organism-based, Cavia porcellus. The conditions noted are these: in vivo, iv. Also noted: time < 24 hr, dose 3 mg/kg, route intravenous. The procedure, abridged: as §3
Data set [13] in a line: (§4) Half life period in guinea pig when given at a dose of 10 mg/kg perorally. It counts as ADME, organism-based, Cavia porcellus. Further details: dose 10 mg/kg, route oral. The conditions noted are these: in vivo, po. The procedure, abridged: as §2
Data set [14] relates to Cavia porcellus. Described as §4. The conditions noted are these: in vivo, po. Further details: dose 10 mg/kg, route oral. It counts as ADME, organism-based. The procedure, abridged:
as §2

In data set [15] the test system is Saimiri sciureus. In words: In vivo Effective peroral dose which inhibits Beta-ala8-Neurokinin A induced bronchoconstriction (dynamic compliance) in squirrel monkey. The conditions noted are these: in Primates, po.

“And” between values parts separate entries of the source, which are not always exact repeats. Identical values can stand only once.

Sequence of Substance-P receptor (Homo sapiens, UniProt P25103) (P25103 whole entry): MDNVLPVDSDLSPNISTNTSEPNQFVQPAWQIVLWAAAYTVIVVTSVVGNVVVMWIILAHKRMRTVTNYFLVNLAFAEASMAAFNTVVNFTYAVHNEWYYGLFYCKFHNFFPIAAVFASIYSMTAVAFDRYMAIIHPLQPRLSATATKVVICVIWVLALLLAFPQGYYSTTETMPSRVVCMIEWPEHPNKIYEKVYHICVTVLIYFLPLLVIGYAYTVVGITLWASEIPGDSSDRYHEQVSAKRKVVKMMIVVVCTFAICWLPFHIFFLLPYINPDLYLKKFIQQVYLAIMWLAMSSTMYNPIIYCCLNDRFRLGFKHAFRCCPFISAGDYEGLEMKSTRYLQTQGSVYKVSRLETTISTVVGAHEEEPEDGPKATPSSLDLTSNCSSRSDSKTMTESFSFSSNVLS
Sequence of Substance-P receptor (Cavia porcellus, UniProt P30547) (P30547 whole entry): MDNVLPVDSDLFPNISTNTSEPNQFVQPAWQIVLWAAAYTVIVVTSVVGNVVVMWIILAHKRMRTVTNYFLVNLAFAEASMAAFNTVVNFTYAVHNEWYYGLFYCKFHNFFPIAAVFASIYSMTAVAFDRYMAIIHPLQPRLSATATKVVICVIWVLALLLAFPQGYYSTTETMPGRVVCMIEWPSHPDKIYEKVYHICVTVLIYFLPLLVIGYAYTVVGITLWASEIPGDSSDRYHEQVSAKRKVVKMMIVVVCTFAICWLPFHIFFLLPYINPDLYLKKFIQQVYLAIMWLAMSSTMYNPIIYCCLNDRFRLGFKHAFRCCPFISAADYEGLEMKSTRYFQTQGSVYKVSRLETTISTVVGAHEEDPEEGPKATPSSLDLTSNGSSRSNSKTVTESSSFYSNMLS

Turning to `CN(C(=O)c1cc(C(F)(F)F)cc(C(F)(F)F)c1)[C@H](/C=C/C(=O)N[C@H]1CCCCNC1=O)Cc1ccc(Cl)c(Cl)c1`, the figures for the Ki on Substance-K receptor [1] and on Substance-P receptor [2] were 182 nM and 18.2 nM, respectively.

Consider `CN(C(=O)c1cc(C(F)(F)F)cc(C(F)(F)F)c1)[C@H](/C=C/C(=O)N[C@@H]1CCCCNC1=O)Cc1ccc(Cl)c(Cl)c1`, for which the results for the Ki at Substance-K receptor [1] and on Substance-P receptor [2] were 457 nM and 0.832 nM, respectively.

In the case of `CN(C(=O)c1cc(C(F)(F)F)cc(C(F)(F)F)c1)[C@@H](/C=C/C(=O)N[C@H]1CCCCNC1=O)Cc1ccc(Cl)c(Cl)c1`, the Ki at Substance-K receptor [1] was 102 nM; at Substance-P receptor [2], 8.71 nM.

Take `CN(C(=O)c1cc(C(F)(F)F)cc(C(F)(F)F)c1)[C@@H](/C=C/C(=O)N[C@@H]1CCCCNC1=O)Cc1ccc(Cl)c(Cl)c1` [DNK333]: the Ki was 9.55 nM on Substance-K receptor [1] and 4.17 nM on Substance-P receptor [2]. Also, the values for the Kb at Substance-K receptor [3] and at Substance-P receptor [4] were 53.7 nM and 11.7 nM, respectively. Besides, the values for the Cmax (in [5]; in the data set with Cavia porcellus [6]) were 600 ng/mL and 415 ng/mL, respectively. Besides, the values for the AUC at 24 h in [7], in data set [8] and in data set [12] were 6380 ng·h/mL, 2710 ng·h/mL and 4690 ng·h/mL, respectively. Also, the half-life in data set [9] is 4.2 h; in [13] it was 3.8 h. Moreover, the ED50 in the data set with Saimiri sciureus [10] was determined as 1 mg/kg; with Saimiri sciureus [15], 2.8 mg/kg. Moreover, in [11], the F is 41% and 17.4%. In the data set with Cavia porcellus [14], this compound came in with a T1/2 of 5.4 h.
